Laboratory results: PubChem BioAssay
Inconclusive results are not listed.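 Rule for the calls, unless noted: active = growth inhibition above 25% in both replicates, a cutoff set 3 SD above the mean; inconclusive = above 25% in only one replicate; inactive = the rest.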

Legend:
[1] = OD615 S. cerevisiae growth inhibition, permissive medium, pilot counter-assay, permissive growth control for S. cerevisiae lifespan shortening project (AID 705); conditions: OD615, 24 h, at 10 µM, hits give high values
Method in brief: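 System: Engineered DeaD yeast | Buffer or medium: SC raffinose/galactose permissive medium | Incubation: Cells pre-grown 4 h, then 24 h compound exposure, 30 °C humidified | Measured by: Absorbance (optical density) at 615 nm | Read-out: Reduction in yeast growth (OD615)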

[2] = Restrictive medium S. cerevisiae growth inhibition, OD615, pilot screen of yeast lifespan reduction project, restrictive growth control (AID 706;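 active = growth inhibition above a set limit, 3 SD over mean compound inhibition, in both replicates, cut at about 43% in these data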;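 note: modified DeaD lifespan yeast strain shifted to restrictive glucose medium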); conditions: OD615, 48 h, at 10 µM, hits give high values
Method in brief: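 Material: modified S. cerevisiae; Medium: glucose-based CSMM-D restrictive medium; Compound dosing: one concentration, 10 µM final, 0.25% DMSO; Incubation: 48 h compound exposure at 30 °C; Measured by: OD615.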

[3] = viability gain of MRP-1-high H69AR cells under doxorubicin, pilot screen, MRP-1 activator project, CellTiter-Glo, duplicate (AID 807;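 active = viability increase at or above a cutoff of the median across tested compounds plus 3 SD, cut at about 8.5% in these data, passing the limit was not always enough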;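 note: compound pretreatment 18-22 h then 72 h combined with doxorubicin; 0% = doxorubicin alone and 100% = vehicle without doxorubicin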); conditions: H69AR viability with doxorubicin, CellTiter-Glo luminescence; at 10 µM; hits give high values
[4] = growth suppression of beta-catenin knockout HCT116, pilot screen, human colon tumor cells (AID 823;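 active = cell viability at or below a set limit in both duplicate runs, the limit being the all-compound median minus 4 SD, cut at about 23% in these data, passing the limit was not always enough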;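 note: 0% = wells killed by 20 µM Hyamine and 100% = untreated DMSO cell wells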); conditions: CellTiter-Glo, 60 h, at 10 µM, hits give low values
[5] = growth suppression of PTEN-deleted HCT116, pilot screen, cell-based, HCT116 clonal line, CellTiter-Glo (AID 824;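 active = viability at or below 27.92% in each of two runs, the all-compound median minus 4 SD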;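 note: 0% = 20 µM Hyamine control and 100% = vehicle cell control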); conditions: 60 h, at 10 µM, hits give low values
[6] = inhibitors of the yeast RAM network, pilot screen, dse1pr::URA3 reporter, 5-FOA selection (AID 869;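 active = inhibition over a set limit, the all-compound mean plus 3 SD, in both replicate runs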;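 note: 0% = DMSO wells with no growth and 100% = 10 µM 1-NA-PP1 with full growth; RAM network block rescues cells from 5-FOA so hits raise OD615 growth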); conditions: S. cerevisiae dse1pr::URA3 5-FOA growth, OD615, 2 d; at 10 µM; hits give high values; strain carries analog-sensitive mutant Cbk1 kinase
[7] = RAM signaling pathway blockade in yeast – S. cerevisiae, Pdr1DBD-CYC8 efflux-inhibited sensitized strain, primary screen (AID 1298;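 active = RAM network inhibition above 8.4% in each of two replicates, 3 SD over the compound average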;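 note: 0% = DMSO untreated cells without growth and 100% = 10 µM 1-NA-PP1 full growth; higher means more yeast growth rescued from 5-FOA killing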); conditions: S. cerevisiae cbk1-as DSE1-URA3 strain, 5-FOA growth OD615, 2 d; at 50 µM; hits give high values

Cc1cccc(N2CCN(C(=O)C3CCN(S(=O)(=O)c4cccc5cccnc45)CC3)CC2C)c1 (stereo unspecified)
inactive: growth inhibition [1] -1.53% | growth inhibition [2] -4.12% | viability increase [3] -1.38% | viability [4] 69.9% | viability [5] 67.1% | inhibition [6] 2.65% | RAM network inhibition [7] 1.04%

COc1ccc(Nc2nnc(Cc3ccc(Cl)cc3)c(=O)[nH]2)c(OC)c1
inactive: growth inhibition [1] -11.1% | growth inhibition [2] -13% | viability increase [3] 1.86% | viability [4] 100% | viability [5] 95.7% | inhibition [6] 1.89% | RAM network inhibition [7] 2.35%

Cc1cc(C)n(-c2nc3ccccc3nc2N2CCOCC2)n1
inactive: growth inhibition [1] -12.6% | growth inhibition [2] 7.74% | viability increase [3] -1.22% | viability [4] 98% | viability [5] 98.3% | inhibition [6] 2.33% | RAM network inhibition [7] 2.25%

O=c1c2ccccc2nc(SCc2nnc(-c3ccccc3)o2)n1-c1ccccc1
inactive: growth inhibition [1] -13.1% | growth inhibition [2] -8.7% | viability increase [3] -3.18% | viability [4] 75.4% | viability [5] 84.6% | inhibition [6] 1.96% | RAM network inhibition [7] 5.69%

COCC(C)NC(=O)c1cc(-c2ccc(O)cc2)on1 (stereo unspecified)
inactive: growth inhibition [1] -1.88% | growth inhibition [2] 4.68% | viability increase [3] -3.12% | viability [4] 105% | viability [5] 100% | inhibition [6] 2.48% | RAM network inhibition [7] 0.94%

Nc1cc(C(=O)c2cccs2)ccc1Cl
inactive: growth inhibition [1] -9.76% | growth inhibition [2] -0.475% | viability increase [3] -1.88% | viability [4] 90.9% | viability [5] 96.7% | inhibition [6] 0.165% | RAM network inhibition [7] 3.24%

COc1cc(NC(=O)COc2ccc(F)cc2)nc(OC)n1
inactive: growth inhibition [1] -2.6% | growth inhibition [2] 11.7% | viability increase [3] -3.92% | viability [4] 101% | viability [5] 101% | inhibition [6] 1.72% | RAM network inhibition [7] 1.08%

Cc1c(C#N)c2ncn(Cc3ccccc3)c(=O)c2n1-c1ccccc1
inactive: growth inhibition [1] -19.7% | growth inhibition [2] -0.37% | viability increase [3] -3.74% | viability [4] 81.1% | viability [5] 83.8% | inhibition [6] 0.47% | RAM network inhibition [7] 4.19%

CCCOc1ccc(N2C(=O)CC(N3CCN(c4ccccc4OC)CC3)C2=O)cc1 (stereo unspecified)
inactive: growth inhibition [1] 0.31% | growth inhibition [2] -41.2% | viability increase [3] 0.03% | viability [4] 97.6% | viability [5] 90.8% | inhibition [6] 2.04% | RAM network inhibition [7] 5.49%

COc1ccc(C2C(C(=O)Nc3cc(C)on3)c3ccccc3C(=O)N2C)cc1 (stereo unspecified)
inactive: growth inhibition [1] 2.9% | growth inhibition [2] -2.79% | viability increase [3] -1.73% | viability [4] 101% | viability [5] 101% | inhibition [6] 1.46% | RAM network inhibition [7] 0.37%

O=C(c1cc2ccccc2cc1OCC(O)CN1CCCCC1)N1CCCCC1 (stereo unspecified)
inactive: growth inhibition [1] 2.48% | growth inhibition [2] 0.51% | viability increase [3] -4.18% | viability [4] 86.6% | viability [5] 83.5% | inhibition [6] 0.285% | RAM network inhibition [7] -0.89%

CC(C)COC(=O)c1ccc(NC(=O)C2C3CCC(C3)C2C(=O)O)cc1 (stereo unspecified)
inactive: growth inhibition [1] -7.04% | growth inhibition [2] -5.98% | viability increase [3] 0.09% | viability [4] 87.4% | viability [5] 90% | inhibition [6] 0.68% | RAM network inhibition [7] 0.37%

COc1ccc(C2C(C(=O)Nc3ccccn3)=C(C)Nc3ncnn32)c(OC)c1 (stereo unspecified)
inactive: growth inhibition [1] -8.54% | growth inhibition [2] -6.24% | viability increase [3] -1.04% | viability [4] 101% | viability [5] 92.1% | inhibition [6] 2.48% | RAM network inhibition [7] 7.85%

COc1cccc(C(=O)NCCn2ccc3ccccc32)c1
inactive: growth inhibition [1] -0.9% | growth inhibition [2] -3.15% | viability increase [3] -1.6% | viability [4] 95.3% | viability [5] 90.6% | inhibition [6] 0.825% | RAM network inhibition [7] 2.48%

CCOC(=O)Cn1c(=O)oc2cc(S(=O)(=O)N3CCN(c4ccccn4)CC3)ccc21
inactive: growth inhibition [1] 10.4% | growth inhibition [2] 6.56% | viability increase [3] -2.64% | viability [4] 96.3% | viability [5] 99.5% | inhibition [6] 0.75% | RAM network inhibition [7] 3.64%

NC(=O)CSc1ncc(-c2ccccc2)[nH]1
inactive: growth inhibition [1] -4.49% | growth inhibition [2] -3.75% | viability increase [3] -3.58% | viability [4] 101% | viability [5] 93.7% | inhibition [6] 0.715% | RAM network inhibition [7] 4.43%

O=C(NC1CCS(=O)(=O)C1)C1CCCCN1S(=O)(=O)c1ccc(Cl)cc1 (stereo unspecified)
inactive: growth inhibition [1] -5.22% | growth inhibition [2] -3.24% | viability increase [3] -1.52% | viability [4] 95% | viability [5] 90.8% | inhibition [6] 1.53% | RAM network inhibition [7] 2.19%

CC1CCN(S(=O)(=O)c2ccc3c(c2)oc(=O)n3CC(=O)N2c3ccccc3CC2C)CC1 (stereo unspecified)
inactive: growth inhibition [1] -4.77% | growth inhibition [2] -7.59% | viability increase [3] -4.28% | viability [4] 68.5% | viability [5] 52.9% | inhibition [6] 2.85% | RAM network inhibition [7] 7.34%

CC(C)(C)NCCCCOc1ccc(F)cc1
inactive: growth inhibition [1] 0.455% | growth inhibition [2] -1.1% | viability increase [3] 0.34% | viability [4] 99.3% | viability [5] 101% | inhibition [6] 1.71% | RAM network inhibition [7] 1.66%

COC(=O)c1cccc(NC(=O)C(C)N2C(=O)c3ccccc3C2=O)c1 (stereo unspecified)
inactive: growth inhibition [1] -16.2% | growth inhibition [2] 10.2% | viability increase [3] -1.25% | viability [4] 93.4% | viability [5] 106% | inhibition [6] 1.77% | RAM network inhibition [7] 2.77%

O=C(CN1CCOc2ccccc21)N1CCC(Cc2ccccc2)CC1
inactive: growth inhibition [1] -3.59% | growth inhibition [2] 21.2% | viability increase [3] -3.42% | viability [4] 88% | viability [5] 95.1% | inhibition [6] 1.46% | RAM network inhibition [7] 8.63%

COc1ccc(C(=O)NCc2cn3ccsc3n2)cc1OC
inactive: growth inhibition [1] -9.73% | growth inhibition [2] -1.42% | viability increase [3] -1.54% | viability [4] 105% | viability [5] 94.6% | inhibition [6] 2.29% | RAM network inhibition [7] 2.63%

Cc1c(C(=O)NCc2ccc3c(c2)OCO3)oc2ccc(S(=O)(=O)N3CCCCCC3)cc12
inactive: growth inhibition [1] -14% | growth inhibition [2] -7.72% | viability increase [3] -1.19% | viability [4] 77.5% | viability [5] 77.3% | inhibition [6] 1.82% | RAM network inhibition [7] 10.9%
